This note sets out measurements from ChEMBL document CHEMBL4706647, “Development and optimization of halogenated vinyl sulfones as Nrf2 activators for the treatment of Parkinson's disease” (Eur J Med Chem, 2021).

For data set [1], the target named is T1, Nuclear factor erythroid 2-related factor 2 (Mus musculus) (UniProt Q60795).
T1 sequence (whole entry): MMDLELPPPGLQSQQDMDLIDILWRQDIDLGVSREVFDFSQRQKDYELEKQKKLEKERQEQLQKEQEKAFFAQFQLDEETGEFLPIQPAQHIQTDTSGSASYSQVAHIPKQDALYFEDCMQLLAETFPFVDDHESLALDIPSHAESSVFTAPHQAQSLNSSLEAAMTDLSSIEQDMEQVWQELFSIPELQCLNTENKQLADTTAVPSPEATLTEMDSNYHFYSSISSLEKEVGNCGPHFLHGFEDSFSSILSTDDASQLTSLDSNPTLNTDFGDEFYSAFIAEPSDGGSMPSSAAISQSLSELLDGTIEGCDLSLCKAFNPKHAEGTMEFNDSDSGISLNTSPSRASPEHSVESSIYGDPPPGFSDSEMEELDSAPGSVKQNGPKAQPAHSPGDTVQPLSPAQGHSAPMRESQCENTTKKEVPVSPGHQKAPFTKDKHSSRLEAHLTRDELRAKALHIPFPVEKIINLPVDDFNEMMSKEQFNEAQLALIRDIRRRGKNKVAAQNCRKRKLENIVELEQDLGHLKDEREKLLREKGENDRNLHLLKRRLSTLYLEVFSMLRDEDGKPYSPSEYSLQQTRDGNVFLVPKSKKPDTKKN
As to the kind of experiment: Activation of Nrf2 in mouse BV-2 cells assessed as increase in GCLM expression at 10 uM after 6 hrs by Western blot analysis relative to control. Conditions: filed as activator. It is filed as cell-based. The procedure, abridged:
(§1)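 BV-2 microglia grown in RPMI-1640 with 10% FBS, penicillin-streptomycin and 2 mM L-glutamine at 37 °C, 5% CO2. Cells exposed to a range of concentrations for 6 h, then HO-1, GCLC, GCLM and SOD1 protein measured by Western blot. Band intensity normalized to β-actin and given as fold of vehicle control. Mean ± SEM, n = 3, three separate experiments.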
On the technique in general: A western blot detects proteins with antibodies after separation by electrophoresis.

A short description of data set [2]: Cytotoxicity against mouse BV-2 cells assessed cell viability at 3 uM measured after 6 hrs by Ez-cytox reagent based assay relative to control. Conditions: read-out: Activity. Put shortly: (§2)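 BV-2 cells (1.0 × 10⁴/well) grown 24 h at 37 °C, 5% CO2, then treated 6 h at […]. Viability expressed as percent of control.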
Data set [3] addresses T1, Nuclear factor erythroid 2-related factor 2 (Mus musculus). As to the kind of experiment: Activation of Nrf2 in mouse BV-2 cells assessed as increase in GCLC expression after 6 hrs by Western blot analysis. Format: cell-based. Conditions: filed as activator, dose 0.02-10 µM. Put shortly:
as §1

The test system of data set [4] is BV-2. In words: Antiinflammatory activity in mouse BV-2 cells assessed as inhibition of LPS-induced nitric oxide production preincubated for 6 hrs followed by LPS stimulation and measured after 24 hrs by griess assay. It is filed as functional, cell-based. Conditions: dose 0.01-3 µM, time 30.0 hrs. The procedure, abridged: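 Nitrite in medium read by Griess reaction. BV-2 cells pretreated 6 h across a dose range, then given LPS for 24 h. Medium treated with 1% sulfanilamide in 5% phosphoric acid, then 0.1% N-1-naphthylethylenediamine, each 5 min at RT in the dark. A540 read and converted against a nitrite standard curve.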

The target of data set [5] is T1, Nuclear factor erythroid 2-related factor 2 (Mus musculus). As to the kind of experiment: Activation of Nrf2 in mouse BV-2 cells assessed as increase in Gclm mRNA expression at 1 uM after 6 hrs by RT-qPCR analysis relative to control. It is filed as cell-based. Conditions: filed as activator. The procedure, abridged: (§3)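 BV-2 cells exposed to a range of concentrations for 6 h. Ho1, Gclc, Gclm and Sod1 mRNA quantified by RT-qPCR and expressed relative to vehicle-treated control. Mean ± SEM, n = 3; Student's t-test.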

For the next data set, the target named is CYP2C9 (Homo sapiens, UniProt P11712). In words: Inhibition of CYP2C9 (unknown origin) assessed as residual activity. Format: ADME.
The nature of data set [6]: Cytotoxicity against mouse BV-2 cells assessed cell viability at 0.3 uM measured after 6 hrs by Ez-cytox reagent based assay relative to control. Conditions: read-out: Activity. The procedure, abridged: as §2
Data set [7] is described as follows: Stability in human microsomes assessed as parent compound remaining after 30 mins. Format: ADME, Microsome. Conditions: read-out: Stabilty.
Data set [8] in a line: Cytotoxicity against mouse BV-2 cells assessed cell viability at 0.1 uM measured after 6 hrs by Ez-cytox reagent based assay relative to control. Conditions: read-out: Activity. Put shortly:
as §2

The next data set concerns Mus musculus. In words: Neuroprotective activity in MPTP-induced C57BL/6 mouse model of Parkinson's disease assessed as reduction in time to climb down at 30 mg/kg, po pretreated for 1 day followed by MPTP challenge and subsequent compound dosing for 2 days measured 6 days post MPTP challenge by vertical grid test. Format: functional, organism-based. Conditions: time 7.0 day. The procedure, abridged: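 Male C57BL/6 mice, 10 weeks old, 23–26 g, n = 10 per group. Dosed 30 mg/kg p.o. for 3 consecutive days in 10% N-methyl-2-pyrrolidone/20% Tween-80 in water. On day 2, MPTP-HCl 20 mg/kg i.p. given four times at 2 h intervals. Coat-hanger (scored 1–5, test done twice) and vertical grid tests run 6 days after MPTP. Brains taken next day for anti-TH immunohistochemistry (1:1000, DAB).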

For data set [9], the target named is T1, Nuclear factor erythroid 2-related factor 2 (Mus musculus). In words: Activation of Nrf2 in mouse BV-2 cells assessed as increase in HO1 mRNA expression after 6 hrs by RT-qPCR analysis. It is filed as cell-based. The settings on record: filed as activator, dose 0.03-1 µM. The procedure, abridged: as §3
In general terms: In qPCR the cycle at which signal appears reflects the starting amount.

The target is the same in data set [10]. As to the kind of experiment: Activation of Nrf2 in mouse BV-2 cells assessed as increase in SOD1 expression after 6 hrs by Western blot analysis. Format: cell-based. Conditions: filed as activator, dose 0.02-10 µM. The procedure, abridged: as §1
For data set [11], the system named is BV-2. As to the kind of experiment: Antiinflammatory activity in mouse BV-2 cells assessed as inhibition of LPS-induced IL6 production preincubated for 6 hrs followed by LPS stimulation and measured after 24 hrs by ELISA. It is filed as functional, cell-based. The settings on record: dose 0.02-2 µM, time 30.0 hrs. Put shortly: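 BV-2 cells seeded in 12-well plates and pretreated 6 h with compound at […]. LPS then added for 24 h. TNF-α and IL-6 released into the medium quantified by ELISA. Mean ± SEM, n = 3, three separate experiments.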
(ELISA stands for enzyme-linked immunosorbent assay.)

Activity calls are given as the source filed them. The rule behind the calls is not given here.

Chain of CYP2C9 (P11712 whole entry): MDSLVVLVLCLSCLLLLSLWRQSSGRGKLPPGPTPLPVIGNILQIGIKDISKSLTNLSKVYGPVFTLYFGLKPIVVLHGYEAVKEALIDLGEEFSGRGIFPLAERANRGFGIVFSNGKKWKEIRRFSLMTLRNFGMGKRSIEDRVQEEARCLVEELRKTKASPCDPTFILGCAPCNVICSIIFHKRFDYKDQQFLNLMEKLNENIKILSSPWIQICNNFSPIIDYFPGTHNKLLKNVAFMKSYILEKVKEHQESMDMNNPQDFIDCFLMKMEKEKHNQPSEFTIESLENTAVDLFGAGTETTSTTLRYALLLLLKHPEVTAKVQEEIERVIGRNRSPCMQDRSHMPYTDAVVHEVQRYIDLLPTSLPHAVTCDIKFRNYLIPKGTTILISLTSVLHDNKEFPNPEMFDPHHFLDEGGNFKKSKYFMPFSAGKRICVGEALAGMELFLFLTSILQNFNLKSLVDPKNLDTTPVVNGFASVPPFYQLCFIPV

As to `O=S(=O)(/C=C/c1ncccc1Cl)c1ccccc1Cl`, the fold change (FC) in data set [1] was determined as 26.1; in data set [5], 6.9. In [2], the viability at 6 h, 3 µM is 92.4%. Further, the Activity result in data set [3], in [9] and in data set [10] was “Dose-dependent effect” in each case. Further, the inhibition result in the data set with BV-2 [4] and in the data set on BV-2 [11] was “Dose-dependent effect” each time. Also, at CYP2C9, the activity amounted to 69.1%. Moreover, in data set [6], the viability at 6 h, 0.3 µM is 100%. The remaining at 0.5 h in [7] was found to be 66%. In addition, the viability at 6 h, 0.1 µM in data set [8] was 100%. In addition, in the data set with Mus musculus, the Activity result was “Active”.
